# Source: PubChem BioAssay
# NR2E3 ag-1: NR2E3 (human) agonism; GST-NR2E3/biotin-RetCOR TR-FRET, 1536-well; inhibition of corepressor binding, % at 4.78 µM; actives 0.12% (n = 320,000); AID 2300;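 active = percent inhibition above the cutoff of mean plus 3 SD of all tested compounds, set per screening campaign, cut at about 20% in these data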;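 also: 0% = DMSO wells and 100% = biotin wells as full block of FRET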
# Target sequence (Q9Y5X4 whole entry, looked up): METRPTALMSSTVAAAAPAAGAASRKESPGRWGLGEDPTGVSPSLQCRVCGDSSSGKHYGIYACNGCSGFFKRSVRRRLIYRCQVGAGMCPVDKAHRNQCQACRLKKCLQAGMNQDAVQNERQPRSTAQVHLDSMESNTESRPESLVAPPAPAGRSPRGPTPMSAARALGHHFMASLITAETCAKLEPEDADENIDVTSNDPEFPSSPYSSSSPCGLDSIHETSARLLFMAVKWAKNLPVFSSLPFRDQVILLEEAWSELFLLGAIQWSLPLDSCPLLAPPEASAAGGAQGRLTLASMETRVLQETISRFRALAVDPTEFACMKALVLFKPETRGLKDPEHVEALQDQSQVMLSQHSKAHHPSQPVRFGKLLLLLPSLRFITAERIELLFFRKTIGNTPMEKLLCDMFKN
#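 Material: NR2E3–RetCOR corepressor complex / Incubation: Compound–protein incubation for 5 h at 4 °C / Dosing: compound at 4.8 µM, single dose / Detection: time-resolved FRET / Benchmarks: high control biotin, low control 0.6% DMSO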
# NR2E3 ag-2: human photoreceptor-specific nuclear receptor agonism. Q9Y5X4. CHO-S Gal4-NCOR/VP16-NR2E3 two-hybrid, luciferase. inhibition of corepressor binding, % at 3.98 µM. actives 0.35% (n = 360,000);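 active = inhibition above the mean of all tested compounds plus 3 SD, cut at about 70% in these data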;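 also: 0% = DMSO with NR2E3 transfected cells and 100% = cells lacking NR2E3 construct; higher means lower luciferase signal from less NR2E3 corepressor binding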
# Jurkat NFkB inh: lowers PMA/ionomycin-induced NF-kB signal in Jurkat cells; PMA/ionomycin-induced NF-kB luciferase reporter, luminescence; inhibition, % at 4 µM; actives 0.53% (n = 330,000); AID 435003; in the data active = inhibition above about 50%
# GalR3 antag: blocks the human galanin receptor 3; O60755; HEK293 GalR3-CNG cAMP membrane potential fluorescence; galR3 body fused to GalR1 C-terminus; inhibition, % at 3 µM; actives 0.44% (n = 360,000); AID 651719;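 active = inhibition above the screen-wide average plus 3 SD, cut at about 13% in these data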;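 also: forskolin and galanin both at EC90 stimulate the cells; cAMP rise reported by CNG channel membrane potential dye signal; 0% = forskolin plus galanin with DMSO and 100% = forskolin alone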
# Target sequence (O60755 1-299 limits assumed): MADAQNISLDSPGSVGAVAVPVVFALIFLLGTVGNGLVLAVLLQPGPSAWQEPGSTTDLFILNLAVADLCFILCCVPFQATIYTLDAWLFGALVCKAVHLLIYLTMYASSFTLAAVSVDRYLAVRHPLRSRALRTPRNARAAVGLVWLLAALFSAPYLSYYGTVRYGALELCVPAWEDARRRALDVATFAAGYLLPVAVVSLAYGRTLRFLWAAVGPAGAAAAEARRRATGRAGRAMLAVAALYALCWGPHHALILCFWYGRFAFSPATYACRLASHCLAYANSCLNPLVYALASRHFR
# 697 NFkB inh: lowers PMA/ionomycin-induced NF-kB signal in 697 B cells; 697 B-cell NF-kB luciferase reporter, 16 h; inhibition, % at 4 µM; actives 0.33% (n = 330,000); in the data active = inhibition above about 35%
# Gli-Sufu block: antagonists of Gli-Sufu signaling. Sufu-KO-LIGHT fibroblasts, Gli luciferase reporter luminescence. inhibition, % at 5 µM. actives 0.74% (n = 340,000). AID 588413;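 active = inhibition above about 55%, limit read from the data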;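 also: 0% = DMSO-treated cells and 100% = wells with medium but no cells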
# Gli antag conf: Gli-SUFU antagonism confirmation, single concentration. shares compounds with Gli-Sufu block. Sufu-KO-LIGHT cells, Gli luciferase reporter, luminescence. inhibition, % at 5 µM. actives 40% (n = 2,500). AID 602428;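 active = mean inhibition at 5 µM reaching about 45%, limit read from the data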;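 also: plate controls were DMSO-treated cells for no effect and wells lacking cells for full effect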
# SufuKO cytotox: cytotoxicity counter-screen for Gli-SUFU antagonists; AID 651994; shares compounds with Gli-Sufu block; actives 32% (n = 2,500); Sufu-KO-LIGHT cells cytotoxicity, ATP luminescence; cytotoxicity, % at 5 µM;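 active = mean cytotoxicity at 5 µM above about 25%, limit read from the data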;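 also: cells exposed to compound overnight for roughly 16 to 18 hours; plate controls were DMSO wells with cells for no effect and medium without cells for full effect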
# Wnt3a counter: Wnt3a reporter inhibition counter-screen. Wnt-LIGHT cells, Wnt3a-driven luciferase reporter, luminescence. shares compounds with Gli-Sufu block. actives 20% (n = 2,500). inhibition, % at 6.25 µM. AID 651995;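 active = mean inhibition above about 25%, limit read from the data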
# Active calls of the source: *; x = not tested or not shown. Sampled rows, rich in hits. Any-hit rate of the full collection: about 1.8%.
SMILES,NR2E3 ag-1,NR2E3 ag-2,Jurkat NFkB inh,GalR3 antag,697 NFkB inh,Gli-Sufu block,Gli antag conf,SufuKO cytotox,Wnt3a counter
O=C(CSc1ncnc2c1oc1ccccc12)Nc1cccc(F)c1,0.7,-44.9,6.9,-1.5,18.6,9.2,x,x,x
COc1cc(Cl)c(C)cc1NC(=O)COC(=O)c1ccc(CN2CCCC2=O)cc1,-1.2,-8.3,-12.5,2.2,-20.5,-1.8,x,x,x
COc1cccc(NS(=O)(=O)c2ccc3c(c2)N(C(C)=O)CCO3)c1,-4.2,-1.8,-1.8,-7.2,-20.0,-17.1,x,x,x
CCOC(=O)CN1CCCc2nc(-c3ccc(OC)cc3)ccc21,x,x,x,0.1,x,x,x,x,x
COc1ccc2oc(=O)c(C(=O)Nc3cccc(C)c3)cc2c1,-1.1,-58.5,-89.4,-2.6,-101.4,-65.8,x,x,x
CCCCC(=O)Nc1nc(C)c(-c2csc(Nc3cc(OC)ccc3OC)n2)s1,0.3,14.3,1.4,-5.0,-8.1,94.6*,33.0,24.7,17.3
Cc1ccccc1NC(=O)Cc1nc(COC(=O)CSc2ccccc2)cs1,-4.2,7.9,3.5,-3.0,-12.5,-5.5,x,x,x
COc1ccc(Nc2nc(N3CCOCC3)nc(N3CCOCC3)n2)c(OC)c1,6.9,15.9,-16.0,-3.1,10.0,59.4*,42.2,-5.2,14.7
Cc1ccc(NC(=S)N(CCCN2CCCC2)Cc2cccn2Cc2ccc(Cl)cc2)cc1Cl,-3.3,5.2,0.6,-3.0,-2.6,60.8*,16.1,6.1,-24.6
Cc1ccnc(NC(=O)c2cccc(NC(=O)Cc3ccccc3)c2)c1,1.1,-43.4,-11.8,-9.2,9.7,94.7*,3.0,25.1*,-16.4
Nc1[nH]c(C(=O)c2ccc(Cl)cc2)c(-c2ccc(Br)cc2)c1C(=O)NCCc1c[nH]c2ccccc12,x,x,x,-6.3,x,x,x,x,x
COC(=O)[C@]12C[C@H](CC(=O)NCCCCc3ccccc3)C(=O)N(Cc3ccc4c(c3)OCO4)C1=C[C@H](COCc1ccccc1)O[C@@H]2C,x,x,x,-8.4,x,x,x,x,x
O=C(O)COc1ccc(/C=C/c2nc3ccc([N+](=O)[O-])cc3s2)cc1,1.1,-43.0,-16.4,0.2,-57.5,1.7,x,x,x
Cc1onc(-c2ccccc2Cl)c1C(=O)N1CCCCCC1,x,3.6,8.0,-7.4,2.6,58.8*,23.8,4.3,3.9
Cc1ccc(NC(=O)CSc2n[nH]c(-c3ccco3)n2)cc1,-1.7,-6.3,-11.9,6.4,0.5,0.8,x,x,x
COC(=O)[C@]12C[C@H](CC(=O)N3CCCC3)C(=O)N(Cc3ccc4c(c3)OCO4)C1=C[C@H](C(C)(C)C)O[C@@H]2C,x,x,x,-6.4,x,x,x,x,x
C/C(=N\NC(=O)C(=O)Nc1ccc(C)c(Cl)c1)c1ccncc1,3.2,-24.6,9.8,0.9,24.8,62.0*,62.1*,32.2*,24.3
O=C(NNC(=O)c1cc([N+](=O)[O-])ccc1Cl)c1cccnc1,x,-1.6,0.6,1.2,5.5,53.7,8.7,21.0,-23.6
CC1(C(=O)NS(=O)(=O)C2CC2)CCN(C(=O)c2ccc3ccccc3n2)C1 (stereo not drawn),x,-16.8,x,-7.0,x,x,x,x,x
COc1cccc(O)c1CN1CCC(C(=O)Nc2ccc(Oc3cccnc3)cc2)CC1,-1.4,6.3,-5.5,-6.6,-19.7,50.5,35.0,5.4,3.8
COC(=O)CNC(=O)C(NC(=O)OCc1ccccc1)C(C)C (stereo not drawn),3.1,-30.9,-2.2,-5.6,-6.9,-2.8,x,x,x
CCCc1cc(C(=O)Nc2cccnc2Cl)no1,2.2,-6.8,-17.2,-4.0,8.9,-10.9,x,x,x
COc1ccc(OCC(=O)Nc2ccc3c(c2)nc(CCN2CCN(C)CC2)n3C)cc1,2.1,-15.8,-10.4,4.9,-9.6,50.7,16.4,0.2,-9.6
CCCCc1nc(N2CCN(C(=O)c3ccco3)CC2)c(C#N)c2c1CCCC2,-2.9,-23.0,-3.0,-4.7,-12.7,66.4*,24.7,11.6,35.0*
COc1cc(C(=O)Oc2ccccc2/C=N/NC(=O)c2ccc(Cl)cc2)cc(OC)c1OC,4.8,-6.7,12.5,0.0,-73.8,53.8,29.1,24.5,-161.2
SMILES,NR2E3 ag-1,NR2E3 ag-2,Jurkat NFkB inh,GalR3 antag,697 NFkB inh,Gli-Sufu block,Gli antag conf,SufuKO cytotox,Wnt3a counter
CC[n+]1ccccc1/C=C/c1ccc(N(C)C)cc1,x,-6.6,x,-3.6,x,80.7*,83.9*,24.0,40.0*
COc1ccc(N2C(=O)c3n[nH]c(C(C)C)c3C2c2ccc(F)cc2)cc1 (stereo not drawn),x,x,x,-3.5,x,x,x,x,x
CN1CCc2c(c3ccccc3n2Cc2ccccc2)C1,-1.1,1.2,-4.3,-8.4,-21.7,-2.6,x,x,x
CCOC(=O)c1c(NC(=O)COc2ncnc3ccccc23)sc(C(C)=O)c1C,3.1,-10.0,4.8,-2.3,-6.4,55.5*,38.2,21.8,-8.9
COc1ccc(C2CC(=O)C(c3cc(OC)c(OC)c(OC)c3)=CN2Cc2ccccc2)cc1 (stereo not drawn),x,x,x,-7.8,x,x,x,x,x
Cc1ccccc1-c1nnnn1C1CCS(=O)(=O)C1 (stereo not drawn),-0.4,-10.0,2.6,-3.8,7.7,16.0,x,x,x
CCN(CC)N=Nc1ccc(S(=O)(=O)Nc2nc(C)cc(C)n2)cc1,-3.5,-10.8,1.9,-9.6,-24.1,-0.3,x,x,x
Clc1ccc(SCCOCCN2CCCCC2)cc1,-1.9,3.5,-10.9,1.0,-3.4,78.8*,27.8,12.8,-26.1
COc1ccc(C(=O)c2[nH]c(N)c(C(=O)c3c[nH]c4ccccc34)c2-c2ccc(F)c(OC)c2)cc1,x,x,x,-1.2,x,x,x,x,x
C(#Cc1ccccc1)C[N+]1(CC#Cc2ccccc2)CCCC1,1.8,8.7,8.7,0.6,-27.3,76.5*,74.7*,17.6,6.3
Cc1cc(Nc2ccccc2)n(-c2ccccc2)n1,3.4,-1.2,-3.9,-3.8,13.3,-1.9,x,x,x
COc1cccc(C(=O)N(Cc2ccccc2)Cc2cc3cc4c(cc3[nH]c2=O)OCCO4)c1,2.5,7.1,-3.2,-4.6,7.4,4.6,x,x,x
Cc1ccc(C(=O)NNc2ncnc3c2cnn3C)cc1,0.4,-23.2,4.6,4.8,-5.8,-1.4,x,x,x
C[C@H](CO)N1C[C@H](C)[C@@H](CN(C)S(=O)(=O)c2cn(C)cn2)Oc2ccc(NC(=O)Nc3ccccc3)cc2C1=O,x,-7.1,-1.1,-1.9,6.8,95.6*,12.1,2.7,-47.3
COc1ccc(CN2CCN(C(=O)CN3C(=O)C4C5C=CC(C5)C4C3=O)CC2)c(OC)c1OC (stereo not drawn),0.2,0.3,6.5,-0.8,-27.8,62.1*,19.3,20.8,-2.6
